Data published in article PMC10651775 (Blood, 2022).
Structures can show the parent of a compound that is named as a salt. Where two headings read alike, the source gives them in different places.

Assays:
patients with R/R ATL [1] = assay: Phase 2 trial of valemetostat: safety; format: in vivo, human
In short: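 Safety population: all patients receiving ≥1 dose of oral test compound, 200 mg once daily, fasting, in continuous 28-day cycles; dose was reduced to 50 mg with strong CYP3A plus P-gp inhibitors. Adverse events were coded with MedDRA version 23.1 and graded by CTCAE version 5.0.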

[2] = Plasma valemetostat pharmacokinetics, noncompartmental analysis; format: in vivo, human; settings: Mean (SD); for AUC / Cmax: human, plasma, oral, 200 mg; for AUC: AUCtau, Cycle 1 day 15 (steady state)
In short: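 Patients took oral test compound, 200 mg once daily, fasting. Serial and trough blood samples were taken for plasma drug levels. Total and unbound drug were measured at steady state on cycle 1 day 15. Accumulation ratio was derived from AUC over the dosing interval.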

patients with R/R ATL [3] = assay: Phase 2 trial of valemetostat: investigator-assessed response; format: in vivo, human; settings: 7/25 (CR plus CRu)
In short: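 Investigator-assessed response in patients given ≥1 dose of oral test compound, 200 mg once daily, fasting, 28-day cycles. Nodal/extranodal lesions were measured by CT as sums of products of greatest diameters, skin by visual review and modified severity-weighted assessment tool, and blood by white cell, lymphocyte and abnormal lymphocyte counts. ORR was the proportion with best response CR, CRu or PR, with a Clopper-Pearson 90% CI.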

patients with R/R ATL [4] = format: in vivo, human
In short: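 Adults with R/R ATL (acute, lymphoma or unfavourable chronic type) took oral test compound (EZH1/EZH2 inhibitor) 200 mg once daily, fasting, in continuous 28-day cycles until progression or unacceptable toxicity; 50 mg if on strong CYP3A plus P-gp inhibitors. An independent committee assessed response at week 4, then every 8 weeks, then every 12 weeks after week 48, using modified ATL criteria without the ≥4-week persistence requirement.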

H3K27 trimethylation = settings: compared with the EZH2-selective inhibitor tazemetostat; cited from earlier work
ATL cell = settings: compared with tazemetostat and GSK126; cited from earlier work
R/R ATL = settings: phase 2 study (3/12); cited from earlier work
[5] = Grade ≥3 hematologic TEAE, % of patients
[6] = hematologic TEAE, all grades, % of patients
[7] = IEAC best response, ATL subtype Acute, N=16
[8] = IEAC best response, ATL subtype Lymphoma, N=6
[9] = IEAC best response, ATL subtype Unfavorable chronic, N=3
[10] = IEAC best response, All patients, N=25
[11] = IEAC best response, Disease site Nodal or extranodal lesions, N=20
[12] = IEAC best response, Disease site Peripheral blood, N=9
[13] = IEAC best response, Disease site Skin lesions, N=7
[14] = IEAC best response, Disease status Recurrent, N=6
[15] = IEAC best response, Disease status Refractory, N=11
[16] = IEAC best response, Disease status Relapsed, N=8
[17] = IEAC best response, Prior lenalidomide treatment No, N=17
[18] = IEAC best response, Prior lenalidomide treatment Yes, N=8
[19] = IEAC best response, Prior mogamulizumab treatment No, N=1
[20] = IEAC best response, Prior mogamulizumab treatment Yes, N=24

## Cc1cc(C)c(CNC(=O)c2cc(Cl)c3c(c2C)O[C@@](C)([C@H]2CC[C@H](N(C)C)CC2)O3)c(=O)[nH]1 [valemetostat, Valemetostat tosylate]
Patients with R/R ATL [1]; 2 patients
  TEAEs leading to dose reduction: 8%
Patients with R/R ATL [1]; 8 patients
  Serious TEAEs: 32%
Patients with R/R ATL [1]; AE of special interest
  Secondary malignancies, including hematologic malignancy or myelodysplastic syndrome: not observed
Patients with R/R ATL [1]; Five patients
  TEAEs that required dose interruption: 20%
Patients with R/R ATL [1]; [5]
  anemia: 32%
  leukopenia: 12%
  lymphopenia: 16%
  neutropenia: 12%
  thrombocytopenia: 32%
Patients with R/R ATL [1]; N = 25
  Grade ≥3 TEAEs: 15 (60.0) n (%)
  Grade ≥3 TRAEs: 14 (56.0) n (%)
  Serious TEAE: 8 (32.0) n (%)
  Serious TRAEs: 7 (28.0) n (%)
  TEAEs leading to discontinuation: 2 (8.0) n (%)
  TEAEs leading to interruption: 5 (20.0) n (%)
  TEAEs leading to reduction: 2 (8.0) n (%)
  TRAEs: 24 (96.0) n (%)
  TRAEs leading to discontinuation: 2 (8.0) n (%)
  TRAEs leading to interruption: 4 (16.0) n (%)
  TRAEs leading to reduction: 2 (8.0) n (%)
Patients with R/R ATL [1]; N = 25, All AEs
  TEAEs: 25 (100.0) n (%)
Patients with R/R ATL [1]; TEAE, All grades, N = 25
  Alopecia: 10 (40.0) n (%)
  Decreased appetite: 5 (20.0) n (%)
  Dysgeusia: 9 (36.0) n (%)
  Pyrexia: 5 (20.0) n (%)
  anemia: 13 (52.0) n (%)
  leukopenia: 5 (20.0) n (%)
  lymphopenia: 6 (24.0) n (%)
  neutropenia: 7 (28.0) n (%)
  thrombocytopenia: 20 (80.0) n (%)
Patients with R/R ATL [1]; TEAE, Grade ≥3, N = 25
  Alopecia: 0 n (%)
  Decreased appetite: 2 (8.0) n (%)
  Dysgeusia: 0 n (%)
  Pyrexia: 0 n (%)
  anemia: 8 (32.0) n (%)
  leukopenia: 3 (12.0) n (%)
  lymphopenia: 4 (16.0) n (%)
  neutropenia: 3 (12.0) n (%)
  thrombocytopenia: 8 (32.0) n (%)
Patients with R/R ATL [1]; Two patients (cardiac failure, thrombocytopenia)
  discontinued study treatment owing to AEs: 8%
Patients with R/R ATL [1]; discontinuation 1 patient, dose interruption 2 patients
  patients with thrombocytopenia who required dose modification: Three of 20
Patients with R/R ATL [1]; grade 4 thrombocytopenia, recovery to platelet count ≥25 × 10^9/L
  median time to recovery: 3 days
Patients with R/R ATL [1]; [6]
  anemia: 52%
  leukopenia: 20%
  lymphopenia: 24%
  neutropenia: 28%
  thrombocytopenia: 80%
Patients with R/R ATL [1]; in vivo
  patients requiring a red blood cell transfusion for anemia: 3 patients
  patients requiring platelet transfusions for thrombocytopenia: Five
  treatment-related deaths: No treatment-related deaths occurred
Patients with R/R ATL [1]; platelet count <25 × 10^9/L
  patients who experienced grade 4 thrombocytopenia: 3 patients
[2]; Total, Cycle 1 day 15
  Rac (accumulation ratio for AUCtau): 1.19
[2]; Unbound, Cycle 1 day 15
  Rac (accumulation ratio for AUCtau): 1.27
[2]; Total
  AUC: 20800 ng·h/mL
[2]; Unbound
  AUC: 584 ng·h/mL
[2]; Total valemetostat, Cycle 1 day 1, 200 mg once daily
  Cmax: 2230 ng/mL
[2]; Total valemetostat, Cycle 1 day 15
  Cmax: 2300 ng/mL
[2]; Unbound valemetostat, Cycle 1 day 1
  Cmax: 81.7 ng/mL
[2]; Unbound valemetostat, Cycle 1 day 15
  Cmax: 84.9 ng/mL
Patients with R/R ATL [3]
  investigator-assessed CR rate: 28.0%
Patients with R/R ATL [4]; IEAC
  ORR in nodal or extranodal lesions: 50%
Patients with R/R ATL [4]; [7]
  CR: 5 (31.3) n (%)
  CRu: 0 n (%)
  ORR: 10 (62.5) n (%)
  PD: 2 (12.5) n (%)
  PR: 5 (31.3) n (%)
Patients with R/R ATL [4]; [8]
  CR: 0 n (%)
  CRu: 0 n (%)
  ORR: 1 (16.7) n (%)
  PD: 0 n (%)
  PR: 1 (16.7) n (%)
Patients with R/R ATL [4]; [9]
  CR: 0 n (%)
  CRu: 0 n (%)
  ORR: 1 (33.3) n (%)
  PD: 1 (33.3) n (%)
  PR: 1 (33.3) n (%)
Patients with R/R ATL [4]; [10]
  CR: 5 (20.0) n (%)
  CRu: 0 n (%)
  ORR: 12 (48.0) n (%)
  PD: 3 (12.0) n (%)
  PR: 7 (28.0) n (%)
Patients with R/R ATL [4]; [11]
  CR: 6 (30.0) n (%)
  CRu: 2 (10.0) n (%)
  ORR: 10 (50.0) n (%)
  PD: 3 (15.0) n (%)
  PR: 2 (10.0) n (%)
Patients with R/R ATL [4]; [12]
  CR: 2 (22.2) n (%)
  ORR: 8 (88.9) n (%)
  PD: 0 n (%)
  PR: 6 (66.7) n (%)
Patients with R/R ATL [4]; [13]
  CR: 1 (14.3) n (%)
  PD: 0 n (%)
  PR: 2 (28.6) n (%)
Patients with R/R ATL [4]; [14]
  CR: 1 (16.7) n (%)
  CRu: 0 n (%)
  ORR: 4 (66.7) n (%)
  PD: 0 n (%)
  PR: 3 (50.0) n (%)
Patients with R/R ATL [4]; [15]
  CR: 3 (27.3) n (%)
  CRu: 0 n (%)
  ORR: 5 (45.5) n (%)
  PD: 2 (18.2) n (%)
  PR: 2 (18.2) n (%)
Patients with R/R ATL [4]; [16]
  CR: 1 (12.5) n (%)
  CRu: 0 n (%)
  ORR: 3 (37.5) n (%)
  PD: 1 (12.5) n (%)
  PR: 2 (25.0) n (%)
Patients with R/R ATL [4]; [17]
  CR: 5 (29.4) n (%)
  CRu: 0 n (%)
  ORR: 8 (47.1) n (%)
  PD: 2 (11.8) n (%)
  PR: 3 (17.6) n (%)
Patients with R/R ATL [4]; [18]
  CR: 0 n (%)
  CRu: 0 n (%)
  ORR: 4 (50.0) n (%)
  PD: 1 (12.5) n (%)
  PR: 4 (50.0) n (%)
Patients with R/R ATL [4]; [19]
  CR: 1 (100.0) n (%)
  CRu: 0 n (%)
  ORR: 1 (100.0) n (%)
  PD: 0 n (%)
  PR: 0 n (%)
Patients with R/R ATL [4]; [20]
  CR: 4 (16.7) n (%)
  CRu: 0 n (%)
  ORR: 11 (45.8) n (%)
  PD: 3 (12.5) n (%)
  PR: 7 (29.2) n (%)
Patients with R/R ATL [4]; IEAC-assessed, range 1.0-5.6 months
  median TTR (time to response): 1.4 months
Patients with R/R ATL [4]; IEAC, acute (10/16)
  ORR by subtype: 62.5%
Patients with R/R ATL [4]; IEAC, all patients (5/25)
  CR rate: 20.0%
Patients with R/R ATL [4]; IEAC, all patients (7/25)
  PR rate: 28.0%
Patients with R/R ATL [4]; IEAC, best response CR, CRu, PR or SD, 95% CI 68.8-97.5
  TCR (tumor control rate): 88.0%
Patients with R/R ATL [4]; IEAC, lymphoma (1/6)
  ORR by subtype: 16.7%
Patients with R/R ATL [4]; IEAC, patients pretreated with mogamulizumab (11/24), 90% CI 28.2-64.2
  ORR: 45.8%
Patients with R/R ATL [4]; IEAC, patients refractory to mogamulizumab-containing therapies (3/6)
  ORR: 50.0%
Patients with R/R ATL [4]; IEAC, patients with prior lenalidomide treatment (4/8), 90% CI 15.7-84.3
  ORR: 50%
Patients with R/R ATL [4]; IEAC, recurrent (4/6)
  ORR by disease status: 66.7%
Patients with R/R ATL [4]; IEAC, refractory disease (5/11)
  ORR by disease status: 45.5%
Patients with R/R ATL [4]; IEAC, relapsed (3/8)
  ORR by disease status: 37.5%
Patients with R/R ATL [4]; IEAC, unfavorable chronic (1/3)
  ORR by subtype: 33.3%
Patients with R/R ATL [4]; all patients (12/25), 90% CI 30.5-65.9
  centrally reviewed IEAC-assessed ORR: 48.0%
Patients with R/R ATL [4]; at data cutoff (6/12)
  responders with an ongoing response: 50%
Patients with R/R ATL [4]; following treatment initiation
  patients who achieved SD able to receive valemetostat for ≥6 months: 4 of 10
Patients with R/R ATL [4]; immature, 95% CI 3.0 months to not estimable
  median PFS: 7.4 months
Patients with R/R ATL [4]; immature, 95% CI 6.5-16.4 months
  median OS: 16.4 months
Patients with R/R ATL [4]; in vivo
  responses converted from PR to CR: 2 patients
H3K27 trimethylation
  H3K27 trimethylation: strongly reduced H3K27 trimethylation
ATL cell
  attenuation of ATL cell growth in vitro: greater attenuation of ATL cell growth in vitro at lower concentrations than tazemetostat and GSK126

B1: mogamulizumab: defucosylated anti-CCR4 antibody (antibody, chains of the INN, looked up, V domains shown)
VH: EVQLVESGGDLVQPGRSLRLSCAASGFIFSNYGMSWVRQAPGKGLEWVATISSASTYSYYPDSVKGRFTISRDNAKNSLYLQMNSLRVEDTALYYCGRHSDGNFAFGYWGQGTLVTVSS
VL: DVLMTQSPLSLPVTPGEPASISCRSSRNIVHINGDTYLEWYLQKPGQSPQLLIYKVSNRFSGVPDRFSGSGSGTDFTLKISRVEAEDVGVYYCFQGSLLPWTFGQGTKVEIK
R/R ATL
  ORR in nodal or extranodal lesions: 25%
